For nine molecules, Activity and IC50 results are on record in ChEMBL document CHEMBL3046871, “Antimicrobial and antiprotozoal activities of secondary metabolites from the fungus Eurotium repens” (Med Chem Res, 2012).

Assay [1] has as its system Mycobacterium intracellulare. As to the kind of experiment: Antibacterial activity against Mycobacterium intracellulare ATCC 23068. The format is functional, organism-based.
In another assay the test system is Candida albicans. As to the kind of experiment: Antifungal activity against Candida albicans ATCC 90028. The format is functional, organism-based.
The test system of assay [2] is Plasmodium falciparum. As to the kind of experiment: Antimalarial activity against chloroquine-sensitive Plasmodium falciparum D6 after 72 hr by plasmodial LDH assay. The format is functional, organism-based. The gist of the method: (§1)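 Compounds dissolved in DMSO (2 mg/ml stock), serially diluted. Culture at 2% parasitemia and 2% hematocrit in RPMI 1640 with 10% human serum and 60 μg/ml amikacin, under 90% N2/5% O2/5% CO2, 37°C for 72 h. LDH read-out: Malstat reagent 30 min, then NBT/PES 1 h in dark, acetic acid stop, absorbance 650 nm. IC50 from dose–response curves. Chloroquine positive control; 0.25% DMSO vehicle.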

A further assay has as its system Aspergillus fumigatus. Briefly: Antifungal activity against Aspergillus fumigatus ATCC 204305. The format is functional, organism-based.
Assay [3] deals with Plasmodium falciparum. Briefly: Antimalarial activity against chloroquine-resistant Plasmodium falciparum W2 after 72 hr by plasmodial LDH assay. The format is functional, organism-based. A digest of the protocol:
as §1

The subject of assay [4] is Pichia kudriavzevii. As to the kind of experiment: Antifungal activity against Pichia kudriavzevii ATCC 6258 at 20 ug/ml. The format is functional, organism-based.
A further assay has as its system Pseudomonas aeruginosa. Briefly: Antibacterial activity against Pseudomonas aeruginosa ATCC 27853. The format is functional, organism-based.
In assay [5] the test system is Staphylococcus aureus. As to the kind of experiment: Antibacterial activity against Staphylococcus aureus ATCC 29213 at 20 ug/ml. The format is functional, organism-based.
The next assay relates to Leishmania donovani. Briefly: Antileishmanial activity against promastigote form of Leishmania donovani after 48 hr by alamar blue assay. The format is functional, organism-based. A digest of the protocol: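 A 3-day-old promastigote culture grown in RPMI 1640 with 10% FCS at 26°C was diluted to 5 × 10^5/ml. Drug dilutions were made directly in the cell suspension, then incubated 48 h at 26°C. Growth was read by Alamar blue fluorescence (ex 544/em 590 nm). IC50 came from dose–response curves, with pentamidine and amphotericin B as standards.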

Assay [6] deals with Staphylococcus aureus. As to the kind of experiment: Antibacterial activity against methicillin-resistant Staphylococcus aureus ATCC 33591. The format is functional, organism-based.
For another assay, the system named is Vero. As to the kind of experiment: Cytotoxicity against Chlorocebus aethiops (African green monkey) Vero cells after 48 hr by neutral red assay. The format is cell-based, Chlorocebus sabaeus.
For assay [7], the system named is Cryptococcus neoformans. Briefly: Antifungal activity against Cryptococcus neoformans ATCC 90113 at 20 ug/ml. The format is functional, organism-based.
For another assay, the system named is Escherichia coli. Briefly: Antibacterial activity against Escherichia coli ATCC 35218. The format is functional, organism-based.
The subject of assay [8] is Nakaseomyces glabratus. Briefly: Antifungal activity against Candida glabrata ATCC 90030. The format is functional, organism-based.
Assay [9] concerns Staphylococcus aureus. Briefly: Antibacterial activity against Staphylococcus aureus ATCC 29213. The format is functional, organism-based.
In assay [10] the test system is Cryptococcus neoformans. As to the kind of experiment: Antifungal activity against Cryptococcus neoformans ATCC 90113. The format is functional, organism-based.
Assay [11] concerns Staphylococcus aureus. Briefly: Antibacterial activity against methicillin-resistant Staphylococcus aureus ATCC 33591 at 20 ug/ml. The format is functional, organism-based.
The test system of assay [12] is Nakaseomyces glabratus. Briefly: Antifungal activity against Candida glabrata ATCC 90030 at 20 ug/ml. The format is functional, organism-based.
Assay [13] relates to Pichia kudriavzevii. As to the kind of experiment: Antifungal activity against Pichia kudriavzevii ATCC 6258. The format is functional, organism-based.
The mark [14] stands for this setting: Plasmodium falciparum, D6, 72 h, read-out: IC50.
The mark [15] stands for this setting: Plasmodium falciparum, W2, 72 h, read-out: IC50.
Where [16] appears, read: Leishmania donovani, 48 h, read-out: IC50.

≈ marks a conversion by molar mass, not a printed value. Calls of active or inactive are those of the source. The rule behind the calls is not given here.

For the molecule `CCCCC/C=C/c1c(O)cc(CC=C(C)C)c(O)c1CO`, the result (in [1]; in the assay with Candida albicans; in the assay on Aspergillus fumigatus; with Pichia kudriavzevii [4]; in the assay with Pseudomonas aeruginosa; in the assay with Staphylococcus aureus [5]) was inactive. Moreover, the result with Cryptococcus neoformans [7] and in the assay on Escherichia coli was inactive. The half-inhibitory concentration (IC50) was 3 µg/mL (≈ 9.85 µM) in the assay on Plasmodium falciparum [2] (setting [14]); 2.8 µg/mL (≈ 9.2 µM) in the assay on Plasmodium falciparum [3] (setting [15]); 19 µg/mL (≈ 62.4 µM) in the assay with Leishmania donovani (setting [16]); 12 µg/mL (≈ 39.3 µM) with Staphylococcus aureus [6]; “Non-toxic” with Vero; 7.17 µg/mL (≈ 23.6 µM) with Nakaseomyces glabratus [8].

Regarding `CCC/C=C/c1cc2c(C=O)c(O)c(CC=C(C)C)cc2o1`, the outcome (in assay [1]; in the assay with Candida albicans; with Aspergillus fumigatus; in the assay on Pichia kudriavzevii [4]; with Pseudomonas aeruginosa; in the assay with Escherichia coli) was inactive. For the same molecule, the IC50 is 7.75 µg/mL (≈ 26 µM) in the assay with Staphylococcus aureus [9]; 3 µg/mL (≈ 10.1 µM) in the assay with Plasmodium falciparum [2] (setting [14]); 5.31 µg/mL (≈ 17.8 µM) with Cryptococcus neoformans [10]; 2.8 µg/mL (≈ 9.38 µM) in the assay with Plasmodium falciparum [3] (setting [15]); 5.4 µg/mL (≈ 18.1 µM) in the assay with Staphylococcus aureus [6]; “Non-toxic” in the assay on Vero. Further, the IC50 in the assay on Nakaseomyces glabratus [8] stood at 1.13 µg/mL (≈ 3.79 µM).

Turning to `Cc1c(O)cc(O)c2c1COC2=O` [5,7-DIHYDROXY-4-METHYLPHTHALIDE], the outcome (in assay [1]; in the assay on Staphylococcus aureus [11]; in the assay with Candida albicans; in the assay with Aspergillus fumigatus; in the assay with Pichia kudriavzevii [4]; with Pseudomonas aeruginosa) was inactive. Moreover, the outcome in the assay with Staphylococcus aureus [5], in the assay on Nakaseomyces glabratus [12] and in the assay on Escherichia coli was inactive. For the same molecule, the concentration for half-maximal inhibition (IC50) entry in the assay with Plasmodium falciparum [2] is “Not Active”; in the assay on Cryptococcus neoformans [10] it was 18.1 µg/mL (≈ 100 µM); with Plasmodium falciparum [3], “Not Active”; with Leishmania donovani it was “Not Active”; in the assay with Vero, “Non-toxic”.

For the molecule `C[C@@H]1[C@H](O)[C@@H](C)/C=C/C=C/C=C/C=C/C=C/C=C/C=C/[C@H](O[C@@H]2O[C@H](C)[C@@H](O)[C@H](N)[C@@H]2O)C[C@@H]2O[C@](O)(C[C@@H](O)C[C@@H](O)[C@H](O)CC[C@@H](O)C[C@@H](O)CC(=O)O[C@H]1C)C[C@H](O)[C@H]2C(=O)O` [AMPHOTERICIN B], the IC50 in the assay on Pichia kudriavzevii [13] is 0.36 µg/mL (≈ 0.39 µM); in the assay with Cryptococcus neoformans [10] it was 1.23 µg/mL (≈ 1.33 µM); in the assay with Nakaseomyces glabratus [8], 0.32 µg/mL (≈ 0.346 µM).

For `C/C=C/C=C/C=C/c1c(O)cc(CC=C(C)C)c(O)c1C=O` [AUROGLAUCIN], the result (in assay [1]; with Staphylococcus aureus [11]; in the assay on Candida albicans; with Aspergillus fumigatus; with Pseudomonas aeruginosa; with Staphylococcus aureus [5]) was inactive. Also, the outcome in the assay on Cryptococcus neoformans [7] and with Escherichia coli was inactive. Besides, the IC50 with Pichia kudriavzevii [13] is 10.9 µg/mL (≈ 36.6 µM); in the assay on Leishmania donovani (setting [16]) it was 7.5 µg/mL (≈ 25.1 µM); with Vero, “Non-toxic”; in the assay with Nakaseomyces glabratus [8], 7.33 µg/mL (≈ 24.6 µM).

On to `CCC/C=C/C=C/c1c(O)cc(CC=C(C)C)c(O)c1C=O` [DIHYDROAUROGLAUCIN], for which the result (in assay [1]; in the assay with Staphylococcus aureus [11]; in the assay with Candida albicans; with Aspergillus fumigatus; with Pichia kudriavzevii [4]; with Pseudomonas aeruginosa) was inactive. The outcome in the assay with Staphylococcus aureus [5], with Cryptococcus neoformans [7] and in the assay with Escherichia coli was inactive. Further, the IC50 entry in the assay on Plasmodium falciparum [2] was “Not Active”; in the assay with Plasmodium falciparum [3] it was “Not Active”; with Leishmania donovani (setting [16]) it was 20 µg/mL (≈ 66.6 µM); with Vero, “Non-toxic”; in the assay with Nakaseomyces glabratus [8], 2.39 µg/mL (≈ 7.96 µM).

With `C=CC(C)(C)c1[nH]c2c(CC=C(C)C)cc(CC=C(C)C)cc2c1C[C@@H]1NC(=O)[C@H](C)NC1=O` [ECHINULIN], the result (in assay [1]; in the assay with Staphylococcus aureus [11]; in the assay with Candida albicans; with Aspergillus fumigatus; with Pichia kudriavzevii [4]; in the assay on Pseudomonas aeruginosa) was inactive. Besides, the outcome in the assay on Staphylococcus aureus [5], in the assay on Nakaseomyces glabratus [12], in the assay with Cryptococcus neoformans [7] and with Escherichia coli was inactive. Also, the IC50 result in the assay with Plasmodium falciparum [2] was “Not Active”; in the assay on Plasmodium falciparum [3] it was “Not Active”; in the assay with Leishmania donovani, “Not Active”; with Vero, “Non-toxic”.

Turning to `CCCCCCCc1c(O)cc(CC=C(C)C)c(O)c1C=O` [FLAVOGLAUCIN], the result (in [1]; in the assay on Candida albicans; in the assay on Aspergillus fumigatus; in the assay with Pichia kudriavzevii [4]; in the assay with Pseudomonas aeruginosa; in the assay with Nakaseomyces glabratus [12]) was inactive. For the same molecule, the result in the assay on Cryptococcus neoformans [7] and with Escherichia coli was inactive. In addition, the 50% inhibitory concentration (IC50) in the assay with Staphylococcus aureus [9] was 14.3 µg/mL (≈ 47 µM); in the assay on Plasmodium falciparum [2] (setting [14]) it was 3 µg/mL (≈ 9.85 µM); in the assay on Leishmania donovani (setting [16]), 23 µg/mL (≈ 75.6 µM); with Staphylococcus aureus [6], 10.4 µg/mL (≈ 34.2 µM); in the assay on Vero, “Non-toxic”.

With `CCCCC/C=C/c1c(O)cc(CC=C(C)C)c(O)c1C=O` [TETRAHYDROAUROGLAUCIN], the result (in assay [1]; in the assay with Staphylococcus aureus [11]; in the assay with Candida albicans; in the assay with Aspergillus fumigatus; in the assay on Pichia kudriavzevii [4]; in the assay with Pseudomonas aeruginosa) was inactive. Besides, the outcome in the assay with Cryptococcus neoformans [7] and in the assay with Escherichia coli was inactive. The IC50 in the assay on Staphylococcus aureus [9] is 13.5 µg/mL (≈ 44.7 µM); in the assay on Plasmodium falciparum [2] (setting [14]), 2.8 µg/mL (≈ 9.26 µM); in the assay with Plasmodium falciparum [3] (setting [15]) it was 2.3 µg/mL (≈ 7.61 µM); in the assay on Leishmania donovani (setting [16]) it was 22 µg/mL (≈ 72.7 µM); with Vero, “Non-toxic”; in the assay on Nakaseomyces glabratus [8], 6.15 µg/mL (≈ 20.3 µM).
